Experimental data pooled from the literature.
Protocols differ between the studies behind these lines.
Effect on: parasite growth

Structure (SMILES) | organism | technique | time | setting | IC50
CCCCCCCCCCCCCCCCOP(=O)([O-])OCC[N+](C)(C)C | Leishmania amazonensis | MTT | 72 h | promastigote | 15.1 µM
COc1cc(O)c(CC=C(C)C)c(O)c1C(=O)/C=C/c1ccc(O)cc1 | Leishmania amazonensis | MTT | 72 h | promastigote | 47.2 µM
COc1ccc(Sc2ccccc2)c(OC)c1OC | Leishmania braziliensis | MTT | – | promastigote | 14 µM
CC(C)(C)CC(C)(C)Nc1c(-c2cccc([N+](=O)[O-])c2)nc2ncccn12 | Leishmania amazonensis | MTT | 72 h | promastigote | > 100 µM
Oc1ccc(/C=C/c2cc(O)cc(O)c2)cc1 | Leishmania amazonensis | imaging | 48 h | intracellular, amastigote | 14 µM
CCCCCCCCc1nc2ncccn2c1NC(C)(C)CC(C)(C)C | Leishmania amazonensis | MTT | 72 h | promastigote | 40.6 µM
C=C1CC[C@@H]2[C@](C)(CCC[C@]2(C)C(=O)O)[C@H]1CC/C(C)=C/C(=O)O | Leishmania amazonensis | – | 72 h | promastigote | 28 µg/mL
C[C@@H]1[C@H](O)[C@@H](C)/C=C/C=C/C=C/C=C/C=C/C=C/C=C/[C@H](O[C@@H]2O[C@H](C)[C@@H](O)[C@H](N)[C@@H]2O)C[C@@H]2O[C@](O)(C[C@@H](O)C[C@@H](O)[C@H](O)CC[C@@H](O)C[C@@H](O)CC(=O)O[C@H]1C)C[C@H](O)[C@H]2C(=O)O | Leishmania braziliensis | MTT | 24 h | promastigote | 22 µM
C=C1CC[C@@H]2[C@](C)(CCC[C@@]2(C)C(=O)O)[C@H]1CCc1ccoc1 | Leishmania amazonensis | – | 72 h | promastigote | 35 µg/mL
COc1ccc(S(=O)(=O)c2ccc(OC)c(OC)c2OC)cc1 | Leishmania braziliensis | MTT | 24 h | promastigote | 32 µM
C=C1CC[C@@H]2[C@](C)(CCC[C@@]2(C)C(=O)O)[C@H]1CC[C@H](C)CC(=O)O | Leishmania amazonensis | – | 72 h | promastigote | 70 µg/mL
CC(C)(C)CC(C)(C)Nc1c(-c2cccs2)nc2ncccn12 | Leishmania amazonensis | MTT | 72 h | promastigote | > 100 µM
